# Calls of active or inactive are those of the source. The calls are words filed in the database; no cut-off is given here.
# Experiments:
# [1] = biological target: Human immunodeficiency virus type 1 integrase (Human immunodeficiency virus 1) (UniProt Q7ZJM1); experiment: Binding affinity to His6-tagged recombinant HIV1 Integrase assessed as inhibition of protein interaction with 3xFLAG-tagged LEDGF/p75 at 100 uM preincubated for 30 mins followed by 3xFLAG-tagged LEDGF/p75 addition measured after 60 mins by AlphaScreen assay relative to control
# Sequence of Human immunodeficiency virus type 1 integrase (Human immunodeficiency virus 1) (Q7ZJM1 as listed by the source): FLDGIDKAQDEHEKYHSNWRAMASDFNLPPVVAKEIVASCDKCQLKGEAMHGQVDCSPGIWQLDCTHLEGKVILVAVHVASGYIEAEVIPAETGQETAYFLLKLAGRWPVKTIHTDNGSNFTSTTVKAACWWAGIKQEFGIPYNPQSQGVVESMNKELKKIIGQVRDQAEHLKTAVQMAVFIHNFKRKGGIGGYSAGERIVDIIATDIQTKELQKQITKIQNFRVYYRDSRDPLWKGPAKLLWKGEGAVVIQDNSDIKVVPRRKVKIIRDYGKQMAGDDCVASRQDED
# Outline: (§1)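 His6-integrase (300 nM final) preincubated with compound 30 min at 4 °C, then FLAG-LEDGF/p75 (300 nM final) added for 60 min at 4 °C; Ni-chelate donor and anti-FLAG acceptor beads (20 µg/mL each) added, 1 h at 30 °C, light-protected. Buffer: 25 mM Tris-HCl pH 7.4, 150 mM NaCl, 1 mM MgCl2, 0.01% Tween-20, 0.1% BSA. Single-point screen at 100 µM; IC50 determined where inhibition exceeded 50%.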
# [2] = Cytotoxicity against human MT4 cells assessed as reduction in cell viability by MTT assay; format: cell-based
# Outline: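 Uninfected MT-4 cells exposed to five-fold serial dilutions of compound; viability measured by MTT reduction to formazan, read spectrophotometrically; CC50 = concentration killing 50% of cells.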
# [3] = test system: Human immunodeficiency virus 1; experiment: Antiviral activity against HIV1 3B infected in human MT4 cells assessed as protection against virus-induced cytopathic effect by MTT assay; format: functional, organism-based; details: Human immunodeficiency virus 1, 3B
# Outline: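 MT-4 cells infected with 100–300 CCID50 of HIV-1 IIIB (virus titred in MT-4 cells) with five-fold serial dilutions of compound; protection from viral cytopathic effect read by MTT reduction to formazan, measured spectrophotometrically; EC50 = concentration giving 50% protection.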
# Homo sapiens = species: Homo sapiens; experiment: Inhibition of FLAG-tagged GST (unknown origin) at 100 uM by emission quenching AlphaScreen assay relative to control
# Outline: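 Emission-quench counter-screen: FLAG-tagged GST (500 nM final) replaces integrase and LEDGF/p75, otherwise run as the AlphaScreen interaction assay (Ni-chelate donor and anti-FLAG acceptor beads, 20 µg/mL each, 1 h at 30 °C; Tris-HCl pH 7.4 buffer). Compound tested at 100 µM; percent inhibition of signal.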
# [4] = biological target: Human immunodeficiency virus type 1 integrase (Human immunodeficiency virus 1, UniProt Q7ZJM1); experiment: Binding affinity to His6-tagged recombinant HIV1 Integrase assessed as inhibition of protein interaction with 3xFLAG-tagged LEDGF/p75 preincubated for 30 mins followed by 3xFLAG-tagged LEDGF/p75 addition measured after 60 mins by AlphaScreen assay; outline: as §1
# Sequence of Human immunodeficiency virus type 1 integrase (Q7ZJM1 whole entry): as the sequence (Q7ZJM1 as listed by the source) above
Structure (SMILES),inhibition [1],CC50 [2] [µM],EC50 [3] [µM],inhibition (Homo sapiens),IC50 [4] [µM]
CSc1ccc(Nc2ccc(F)c3ccccc23)cc1,inactive,,,,
COc1ccc(Nc2ccc(C(=O)O)cc2)c2ccccc12,33%,,,,
O=S(=O)(c1ccc(O)cc1)c1ccc(O)c2ccccc12,30%,,,,
COC(=O)c1ccccc1Nc1c(O)ccc2ccccc12,28%,,,,
COC(=O)c1ccc(Nc2cccc3ccccc23)cc1,62%,27.5,> 27.5,,
COC(=O)c1cc(Nc2ccc(OC)c3ccccc23)ccc1OC,inactive,,,92%,
COC(=O)c1ccc(Cn2ccc(=O)c3ccccc32)cc1,25%,,,,
O=C(O)c1ccccc1Nc1c(O)ccc2ccccc12,56%,,,,
COc1ccc(S(=O)(=O)c2ccc(OC)c3ccccc23)cc1,inactive,,,,
Oc1c(Nc2ccccc2)ccc2ccccc12,61%,,,,
COc1ccc(Sc2ccc(OC)c3ccccc23)cc1,inactive,,,,
COC(=O)c1ccc(Nc2ccc3ccccc3c2OC)cc1,inactive,,,,
Cc1ccc(-c2c(C(OC(C)(C)C)C(=O)O)ccc3sc(C)cc23)cc1 (stereo not given),,96,0.069,,0.046
Oc1ccc(Nc2ccc(O)c3ccccc23)cc1,95%,,,84%,
O=C(O)c1ccc(Nc2cccc3ccccc23)cc1,39%,,,,
Fc1ccc(Nc2ccc(F)c3ccccc23)cc1,63%,38.4,> 38.4,,> 100
COC(=O)c1ccc(Cn2cc(C(C)=O)c(=O)c3ccccc32)cc1,46%,,,,
COc1ccc(Nc2ccc(OC)c3ccccc23)cc1,57%,,,,
O=C(O)c1cc(Nc2ccc(O)c3ccccc23)ccc1O,88%,126,> 126,52%,19.1

Structure (SMILES),inhibition [1],CC50 [2] [µM],EC50 [3] [µM],inhibition (Homo sapiens),IC50 [4] [µM]
CCOC(=O)c1cn(Cc2ccc(C(=O)OC)cc2)c2ccccc2c1=O,60%,5.63,> 5.63,,> 100
COc1ccccc1Nc1ccc(OC)c2ccccc12,inactive,,,,
COc1ccc(Nc2ccccc2)c2ccccc12,inactive,,,,
COc1c(Nc2ccccc2)ccc2ccccc12,inactive,,,,
O=C(O)c1ccc(Cn2ccc(=O)c3ccccc32)cc1,inactive,,,,
COc1ccc(I)cc1Nc1ccc(OC)c2ccccc12,61%,12.5,> 12.5,,28.9
COC(=O)c1ccc(Nc2ccc3ccccc3c2O)cc1,58%,,,,
COc1c(Nc2ccc(I)cc2)ccc2ccccc12,inactive,,,,
CC(=O)c1cn(Cc2ccc(C(=O)O)cc2)c2ccccc2c1=O,inactive,,,,
COC(=O)c1ccccc1Nc1c(OC)ccc2ccccc12,inactive,,,,
COC(=O)c1ccc(Nc2ccc(O)c3ccccc23)cc1,49%,,,,
COc1c(Nc2ccc(C(=O)O)cc2)ccc2ccccc12,inactive,,,,
O=C(O)c1ccc(Nc2ccc(O)c3ccccc23)cc1,95%,1.07,> 1.07,16%,2.5
COc1ccc2ccccc2c1Nc1c(OC)ccc2ccccc12,100%,3.41,> 3.41,74%,13.8
O=C(O)c1ccc(Cn2cc(C(=O)O)c(=O)c3ccccc32)cc1,16%,,,,
Oc1ccc(Sc2ccc(O)c3ccccc23)cc1,38%,,,,
COc1ccc(Nc2ccc(OC)c3ccccc23)cc1C(=O)O,41%,,,,
COC(=O)c1ccc(Nc2ccc(OC)c3ccccc23)cc1,59%,,,inactive,34.8
O=C(O)c1ccc(Nc2ccc3ccccc3c2O)cc1,66%,23.7,> 23.7,,70.1

# — ChEMBL document CHEMBL3612005, “Discovery of N-aryl-naphthylamines as in vitro inhibitors of the interaction between HIV integrase and the cofactor LEDGF/p75” (Eur J Med Chem, 2015)
